Bioassay records as filed in PubChem.
Shown are actives, neighbours in structure and some others; about 4.7% of the full set was active somewhere.
Cl transport mod = KCC2 cotransporter modulators, thallium flux, primary screen, cell-based, HEK293 KCC2, FluoZin-2 fluorescence, MLSMR; B-score of Tl+ flux slope (higher = more flux/activation; lower = inhibition) at 10 µM; AID 1456, 2008; 190,000 tested, 2.2% active; KCC2 cells, thallium flux FluoZin-2 fluorescence;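 active means thallium flux slope and its plate-corrected score both differing from the plate sample mean at a set confidence after two filtering rounds, in either direction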;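 further: slope of fluorescence scaled to starting intensity during 10 to 20 s after thallium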
RGS4 inh = RGS4 inhibitors, primary screen, cell-based, HEK293 M3R inducible RGS4, calcium flux; AID 463165, 2010; Regulator of G-protein signaling 4 (Homo sapiens), P49798; 310,000 tested, 0.45% active; Fluo-4 calcium flux; stronger effect = higher value; triggered by carbachol at its EC20; B-score at 10 µM;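 active means B-score, a plate-corrected calcium signal, over three deviations above library mean, with baseline fluorescence within five deviations of library mean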;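 further: RGS4 expression induced by doxycycline in cells with stable M3 receptor; B-score is computed from the integrated fluorescence ratio over baseline after carbachol; higher B-score means a larger calcium signal and so more RGS4 inhibition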
Target sequence (P49798 whole entry, looked up): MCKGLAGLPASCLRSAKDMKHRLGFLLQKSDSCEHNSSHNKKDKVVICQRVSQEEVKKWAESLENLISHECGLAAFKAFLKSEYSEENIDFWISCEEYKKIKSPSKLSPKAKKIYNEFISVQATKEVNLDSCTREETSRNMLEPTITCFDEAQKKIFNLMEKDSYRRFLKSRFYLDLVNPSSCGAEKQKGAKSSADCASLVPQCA
RGS4 act = RGS4 potentiators or activators, primary screen, cell-based, HEK293 M3R inducible RGS4, calcium flux; carbachol calcium flux Fluo4; stronger effect = lower value; 310,000 tested, 0.92% active; B-score at 10 µM;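 active means B-score of the integrated calcium signal more than 4 SD below the library mean, with starting fluorescence not abnormally high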;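 further: negative B-score means reduced calcium response which marks RGS4 activation or potentiation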
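test system = HEK293 cells with stable M3R and inducible RGS4 | schedule = recording 10 s baseline at 1 Hz, 100 s post-agonist | technique = Fluo4-AM (2 µM) calcium-flux fluorescence, kinetic read | measure = Agonist-evoked peak-minus-minimum fluorescence over baseline, integrated ratio, B score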
MrgX1 antag = antagonists of human MrgX1 receptor, primary screen, HEK293 cells, Fluo-4 calcium flux. Mas-related G-protein coupled receptor member X1 (Homo sapiens), Q96LB2. BAM8-22 antagonism; stronger effect = lower value. B-score at 10 µM. 310,000 tested, 1.3% active. AID 588676, 2011;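 active means calcium-response B-score plate-corrected more than 3 library SD below zero, starting fluorescence within 5 deviations, no agonist response on first addition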;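 further: peak minus trough fluorescence over baseline after final BAM8-22 challenge near maximal dose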
Target sequence (Q96LB2 whole entry, looked up): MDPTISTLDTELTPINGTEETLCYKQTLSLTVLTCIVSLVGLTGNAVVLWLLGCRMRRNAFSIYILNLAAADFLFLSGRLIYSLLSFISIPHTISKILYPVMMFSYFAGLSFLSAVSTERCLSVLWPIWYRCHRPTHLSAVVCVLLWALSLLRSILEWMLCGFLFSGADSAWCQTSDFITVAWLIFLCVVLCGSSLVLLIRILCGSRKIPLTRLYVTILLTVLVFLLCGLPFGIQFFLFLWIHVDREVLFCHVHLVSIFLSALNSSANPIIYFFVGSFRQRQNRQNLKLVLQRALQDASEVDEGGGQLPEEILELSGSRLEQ
MrgX1 PAM = positive allosteric modulators of MrgX1, primary screen, HEK293 cells, Fluo-4 calcium flux; Mas-related G-protein coupled receptor member X1 (Homo sapiens), Q96LB2; FDSS; stronger effect = higher value; 310,000 tested, 0.63% active; B-score at 10 µM; AID 588675, 2011;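 active means plate-corrected calcium response at least 3 library SD above typical, normal starting fluorescence, not activating the receptor alone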;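 further: compound read alongside a low EC10 to EC30 dose of BAM8-22 agonist; peak minus trough fluorescence over baseline measured at the second addition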
MrgX1 ag = agonists of human MrgX1 receptor, primary screen, HEK293 cells, Fluo-4 calcium flux; Fluo-4 calcium fluorescence, agonist mode; stronger effect = higher value; B-score at 10 µM; 310,000 tested, 0.44% active;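 active means calcium response B-score plate-corrected fluorescence ratio at least 3 library SD, with starting fluorescence B-score inside 5 SD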
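Test system: HEK293 cells stably expressing human MrgX1 receptor; Input: fifteen thousand cells per well; Dosing: compound delivered in addition one of three; Schedule: overnight seeding, then 1 h dark dye loading; Technique: Fluo-4 NW calcium fluorescence; Measure: B-scored fluorescence response ratio; Controls: positive and negative controls per plate.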
MrgX1 ant reconf = MrgX1 receptor antagonists, duplicate retest, confirmation, HEK293 cells, Fluo-4 calcium flux; shares compounds with MrgX1 antag; BAM8-22 calcium flux; stronger effect = lower value; remaining BAM8-22 calcium response % of control (stronger effect = lower value), % at 10 µM; 2,300 tested, 19% active;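 active means remaining agonist calcium response no higher than 100% minus 3 SD of agonist-only control wells, with starting fluorescence near control levels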;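 further: agonist BAM8-22 given at a near maximal EC90 to ECmax level; peak minus minimum fluorescence divided by baseline after agonist addition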
HEK293 Ca flux = nonspecific calcium signal in parental HEK293, confirmation, counter-screen for MrgX1 antagonist project, parental HEK293 cells, Fluo-4 calcium flux; fluorescence ratio F(max-min)/F0 at 10 µM; 4,000 tested, 2% active; Fluo-4 calcium fluorescence, FDSS; shares compounds with MrgX1 antag; AID 624111, 2012;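 active means duplicate-averaged calcium fluorescence ratio at least three times the standard deviation of buffer wells, a nonspecific response in parental cells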
HEK293 Ca counter = calcium response in parental HEK293 cells, primary screen, counter-screen for MrgX1 allosteric activator project, cell-based, Fluo-4 calcium flux, duplicate. 4,000 tested, 0.4% active. AID 624114, 2012. Fluo-4 fluorescence ratio; stronger effect = higher value. shares compounds with MrgX1 antag. fluorescence ratio F(max-min)/F0 at 10 µM;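 active means calcium fluorescence ratio, averaged over duplicates, at least 3 SD of the buffer-well ratio, meaning a nonspecific response in receptor-free cells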;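 further: untransfected parental HEK293 lacking MrgX1 used as counterscreen for MrgX1 allosteric activators; fluorescence change taken during the second addition on a kinetic imager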
HEK293 Ca cntr2 = calcium response in parental HEK293 cells, primary screen, counter-screen for MrgX1 agonist project, cell-based, Fluo-4 calcium flux, duplicate, agonist mode. AID 624115, 2012. fluorescence ratio F(max-min)/F0 at 10 µM. shares compounds with MrgX1 antag. 4,000 tested, 8.7% active. Fluo-4 calcium fluorescence (FDSS); stronger effect = higher value;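 active means calcium fluorescence ratio at least three times the spread of buffer wells, meaning a non-specific response in parental cells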
Large screens that a line does not name were inactive (follow-up assays come after a bar, where shown).

Cn1c(=O)c(=O)n(C)c2cc(S(=O)(=O)Nc3ccc4c(c3)OCCO4)ccc21	MrgX1 antag -5.86 | MrgX1 ant reconf inactive | HEK293 Ca flux inactive | HEK293 Ca counter inactive | HEK293 Ca cntr2 inactive
C=CCNC(=O)COC(=O)c1ccc(C)c(NC(=O)c2ccco2)c1	MrgX1 antag -7.64 | MrgX1 ant reconf inactive | HEK293 Ca flux inactive | HEK293 Ca counter inactive | HEK293 Ca cntr2 inactive
N#Cc1cc2c(=O)n3ccccc3nc2n(Cc2ccco2)c1=NC(=O)c1ccco1	MrgX1 antag -4.79 | MrgX1 ant reconf 83.4% | HEK293 Ca flux inactive | HEK293 Ca counter inactive | HEK293 Ca cntr2 inactive
COc1ccc2oc(C(=O)OCC(=O)NC3CCCCC3)c(C)c2c1	none (no result: Cl transport mod)
O=C(Nc1cccc(OC(=O)c2ccc(Br)o2)c1)c1ccccc1	none (no result: Cl transport mod)
CCOc1ccccc1NC(=O)CSc1nnnn1C1CCCC1	none (no result: Cl transport mod)
Cc1ccc(S(=O)(=O)NCCC(=O)NCc2ccco2)cc1	MrgX1 antag -4.58 | MrgX1 ant reconf inactive | HEK293 Ca flux inactive | HEK293 Ca counter inactive | HEK293 Ca cntr2 inactive
Cn1c(-c2ccc(CN3CCCCC3)o2)nc2ccccc21	MrgX1 antag -5.31 | MrgX1 ant reconf inactive | HEK293 Ca flux inactive | HEK293 Ca counter inactive | HEK293 Ca cntr2 inactive
O=C(OC1CCCCC1=O)c1ccc(S(=O)(=O)Nc2ccccc2)cc1 (centres undefined)	MrgX1 antag -5.43 | MrgX1 ant reconf inactive | HEK293 Ca flux inactive | HEK293 Ca counter inactive | HEK293 Ca cntr2 inactive
CC(NC(=O)C1CCCN1S(=O)(=O)c1cccc2nsnc12)c1ccccc1 (centres undefined)	none (no result: Cl transport mod)
CCOC(=O)c1ccc(S(=O)(=O)N2CCN(CC(O)COc3cccc(C(C)=O)c3)CC2)cc1 (centres undefined)	none (no result: Cl transport mod)
NC(=O)c1ccsc1NC(=O)CCS(=O)(=O)c1ccc(F)cc1	MrgX1 antag -5.9 (no result: Cl transport mod) | MrgX1 ant reconf 80% | HEK293 Ca flux inactive | HEK293 Ca counter inactive | HEK293 Ca cntr2 inactive
CC1(C)CC(=O)C(C(C2=C(O)CC(C)(C)CC2=O)c2cccnc2)C(=O)C1 (centres undefined)	none
O=C(NCC1CCN(Cc2cccc(Cl)c2)CC1)Nc1ccccc1Cl	MrgX1 antag -5.7 (no result: Cl transport mod) | MrgX1 ant reconf inactive | HEK293 Ca flux inactive | HEK293 Ca counter inactive | HEK293 Ca cntr2 inactive
CC(C)(CO)NC(=O)Nc1ccc(Cl)c(Cl)c1	MrgX1 antag -7.7 | MrgX1 ant reconf inactive | HEK293 Ca flux inactive | HEK293 Ca counter inactive | HEK293 Ca cntr2 inactive
O=S(=O)(NC1c2cccc3cccc(c23)C1Sc1ncccn1)c1ccc(Cl)cc1 (centres undefined)	MrgX1 antag -4.72 | MrgX1 ant reconf inactive | HEK293 Ca flux inactive | HEK293 Ca counter inactive | HEK293 Ca cntr2 inactive
COc1cc2c(cc1OC)N1C(=O)CC(OCC(=O)O)C3C4CC5(CCN5C(=O)C4=O)C2C31 (centres undefined)	MrgX1 antag -5.97 | MrgX1 ant reconf inactive | HEK293 Ca flux inactive | HEK293 Ca counter inactive | HEK293 Ca cntr2 inactive
COc1ccc(-c2noc(CSc3nc(N)c(-c4ccccc4)c(=O)[nH]3)n2)cc1	MrgX1 antag -7.15 (no result: Cl transport mod) | MrgX1 ant reconf 75.2% | HEK293 Ca flux inactive | HEK293 Ca counter inactive | HEK293 Ca cntr2 inactive
CC(=O)Nc1nc(-c2cccs2)cs1	none
C/C(=N\Nc1ccc2nncn2n1)c1ccc(Br)s1	none
COc1ccc2nc(C)cc(NCc3ccc(F)cc3)c2c1	MrgX1 antag -8.44 (no result: Cl transport mod) | MrgX1 ant reconf inactive | HEK293 Ca flux inactive | HEK293 Ca counter inactive | HEK293 Ca cntr2 inactive
COc1ccc(NC(=O)CSCC(=O)Nc2ccc(C)c(S(=O)(=O)N3CCCCCC3)c2)cc1	none (no result: Cl transport mod)
C[C@H]1CN=C(N(C)C)N1CCc1ccc(F)cc1	none (no result: Cl transport mod, RGS4 inh, RGS4 act)
COc1cc(/C=N/NC(=O)c2ccccc2)ccc1O	none
CC(=O)c1cccc(NC(=O)COC(=O)c2ccccc2C)c1	none (no result: Cl transport mod)
Cn1nc(N)c2c(-c3ccc(Cl)cc3)c(C#N)c(N)nc21	MrgX1 antag -4.7 | MrgX1 ant reconf inactive | HEK293 Ca flux inactive | HEK293 Ca counter inactive | HEK293 Ca cntr2 inactive
O=C(NCC1CC1(Cl)Cl)Nc1ccc(Cl)c(Cl)c1 (centres undefined)	MrgX1 antag -5.5 (no result: Cl transport mod) | MrgX1 ant reconf inactive | HEK293 Ca flux inactive | HEK293 Ca counter inactive | HEK293 Ca cntr2 inactive
COc1ccc(C(=O)NNC(=O)C(=O)Nc2ccc(C)cc2)cc1	none (no result: Cl transport mod)
Cn1c(SCC(=O)NC2(C#N)CCCCC2)nnc1-c1cccnc1	none (no result: Cl transport mod)
Cc1ccc(NC(=O)COC(=O)C2CCC2)cc1S(=O)(=O)N1CCCCC1	MrgX1 antag -5.4 (no result: Cl transport mod) | MrgX1 ant reconf 84% | HEK293 Ca flux inactive | HEK293 Ca counter inactive | HEK293 Ca cntr2 inactive
Cc1cc(NC(=O)CCCC(=O)O)nc(C)n1	MrgX1 antag -6.42 (no result: Cl transport mod) | MrgX1 ant reconf inactive | HEK293 Ca flux inactive | HEK293 Ca counter inactive | HEK293 Ca cntr2 inactive
CCCn1nc2cc(C(=O)NCc3ccc(OC)cc3)ccc2c1OCC	MrgX1 antag -5 | MrgX1 ant reconf inactive | HEK293 Ca flux inactive | HEK293 Ca counter inactive | HEK293 Ca cntr2 inactive
CCOC(=O)c1oc2ccccc2c1CSc1nnnn1-c1ccc(OC)cc1	MrgX1 antag -7.1 | MrgX1 ant reconf inactive | HEK293 Ca flux inactive | HEK293 Ca counter inactive | HEK293 Ca cntr2 inactive
CCOC(=O)c1cnc(-c2ccccc2)[nH]c1=O	none
